Laboratory results published in ChEMBL document CHEMBL4765445, “Structure-activity relationship study of novel quinazoline-based 1,6-naphthyridinones as MET inhibitors with potent antitumor efficacy” (Eur J Med Chem, 2020).
pIC50: −log10 of the molar value.

Assays:
[1] = molecular target: T1, Hepatocyte growth factor receptor (Homo sapiens, UniProt P08581); assay: Inhibition of recombinant MET kinase domain (unknown origin)
[2] = molecular target: T1, Hepatocyte growth factor receptor; assay: Inhibition of MET in human MKN-45 cells assessed as reduction in HGF-mediated autophosphorylation; type: cell-based
[3] = molecular target: Vascular endothelial growth factor receptor 2 (Homo sapiens, UniProt P35968); assay: Inhibition of recombinant VEGFR2 kinase domain (unknown origin)
Summary of the method: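 In vitro kinase assay using purified recombinant VEGFR-2 kinase domain; IC50 determined.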

[4] = Half life in human liver microsomes; type: ADME, Microsome
Homo sapiens = organism: Homo sapiens; assay: Selectivity ratio of IC50 for recombinant VEGFR2 (unknown origin) to IC50 for recombinant MET (unknown origin)
Summary of the method: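 In vitro enzyme assays used purified recombinant MET and VEGFR-2 kinase domains, each tested separately. IC50 values are in nM. The ratio divides the VEGFR-2 enzyme IC50 by the MET enzyme IC50.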

[5] = molecular target: T2, Tyrosine-protein kinase receptor UFO (Homo sapiens, UniProt P30530); assay: Inhibition of Axl (unknown origin)
T2 sequence (P30530 whole entry): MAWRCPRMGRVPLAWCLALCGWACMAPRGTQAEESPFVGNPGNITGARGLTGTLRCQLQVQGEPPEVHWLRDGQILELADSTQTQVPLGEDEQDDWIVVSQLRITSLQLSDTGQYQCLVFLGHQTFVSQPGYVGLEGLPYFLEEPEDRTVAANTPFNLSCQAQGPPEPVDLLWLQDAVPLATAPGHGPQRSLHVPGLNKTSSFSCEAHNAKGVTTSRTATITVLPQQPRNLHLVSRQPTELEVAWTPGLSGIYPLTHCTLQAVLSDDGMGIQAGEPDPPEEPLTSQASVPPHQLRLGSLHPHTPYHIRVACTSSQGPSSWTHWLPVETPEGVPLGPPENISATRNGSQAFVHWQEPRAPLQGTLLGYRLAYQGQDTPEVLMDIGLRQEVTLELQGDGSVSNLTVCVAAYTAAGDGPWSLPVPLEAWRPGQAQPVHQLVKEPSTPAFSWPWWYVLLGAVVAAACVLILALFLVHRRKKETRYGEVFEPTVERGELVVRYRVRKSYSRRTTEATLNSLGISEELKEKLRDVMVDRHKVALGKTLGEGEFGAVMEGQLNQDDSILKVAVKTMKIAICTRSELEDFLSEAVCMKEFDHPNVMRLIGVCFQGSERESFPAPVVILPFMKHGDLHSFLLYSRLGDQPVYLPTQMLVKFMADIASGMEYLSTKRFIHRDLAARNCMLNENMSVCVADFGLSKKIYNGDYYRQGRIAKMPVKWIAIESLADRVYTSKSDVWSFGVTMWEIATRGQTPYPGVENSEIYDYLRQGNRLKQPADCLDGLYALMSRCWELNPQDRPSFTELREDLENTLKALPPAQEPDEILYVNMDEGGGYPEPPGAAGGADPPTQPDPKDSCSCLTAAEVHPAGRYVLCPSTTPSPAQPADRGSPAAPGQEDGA

[6] = molecular target: Mast/stem cell growth factor receptor Kit (Homo sapiens, UniProt P10721); assay: Inhibition of c-KIT (unknown origin)
[7] = molecular target: T3, Receptor-type tyrosine-protein kinase FLT3 (Homo sapiens, UniProt P36888); assay: Inhibition of FLT3 (unknown origin)
T3 sequence (P36888 whole entry): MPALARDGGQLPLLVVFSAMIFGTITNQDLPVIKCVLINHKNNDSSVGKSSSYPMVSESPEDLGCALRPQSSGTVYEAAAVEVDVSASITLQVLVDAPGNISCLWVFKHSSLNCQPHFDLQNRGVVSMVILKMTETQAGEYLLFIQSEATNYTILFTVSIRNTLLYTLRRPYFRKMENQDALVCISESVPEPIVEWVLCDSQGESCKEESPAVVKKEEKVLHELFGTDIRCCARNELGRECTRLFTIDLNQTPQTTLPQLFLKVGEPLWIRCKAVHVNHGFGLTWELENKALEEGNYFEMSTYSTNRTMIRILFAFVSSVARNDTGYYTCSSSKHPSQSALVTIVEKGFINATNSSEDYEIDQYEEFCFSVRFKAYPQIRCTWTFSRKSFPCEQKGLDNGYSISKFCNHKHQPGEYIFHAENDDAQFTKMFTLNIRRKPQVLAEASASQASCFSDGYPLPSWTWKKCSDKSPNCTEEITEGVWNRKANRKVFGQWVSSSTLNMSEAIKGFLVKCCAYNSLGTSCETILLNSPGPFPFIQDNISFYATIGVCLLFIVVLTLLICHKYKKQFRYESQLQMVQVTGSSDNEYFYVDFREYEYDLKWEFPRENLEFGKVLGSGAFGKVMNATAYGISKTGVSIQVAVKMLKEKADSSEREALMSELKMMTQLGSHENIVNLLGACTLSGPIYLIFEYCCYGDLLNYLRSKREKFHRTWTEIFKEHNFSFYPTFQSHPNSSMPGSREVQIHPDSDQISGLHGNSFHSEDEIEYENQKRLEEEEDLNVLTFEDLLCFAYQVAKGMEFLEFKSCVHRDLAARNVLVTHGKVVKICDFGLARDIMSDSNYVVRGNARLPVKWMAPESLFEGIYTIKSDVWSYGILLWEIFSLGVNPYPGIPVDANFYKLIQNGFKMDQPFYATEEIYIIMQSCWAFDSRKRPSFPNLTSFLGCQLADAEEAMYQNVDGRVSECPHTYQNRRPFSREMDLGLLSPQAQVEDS

[8] = molecular target: Platelet-derived growth factor receptor beta (Homo sapiens, UniProt P09619); assay: Inhibition of PDGFRbeta (unknown origin)
[9] = molecular target: Proto-oncogene tyrosine-protein kinase receptor Ret (Homo sapiens, UniProt P07949); assay: Inhibition of RET (unknown origin)
[10] = molecular target: Macrophage-stimulating protein receptor (Homo sapiens, UniProt Q04912); assay: Inhibition of Ron (unknown origin)

T1 sequence (P08581 whole entry, the tested form may be a part): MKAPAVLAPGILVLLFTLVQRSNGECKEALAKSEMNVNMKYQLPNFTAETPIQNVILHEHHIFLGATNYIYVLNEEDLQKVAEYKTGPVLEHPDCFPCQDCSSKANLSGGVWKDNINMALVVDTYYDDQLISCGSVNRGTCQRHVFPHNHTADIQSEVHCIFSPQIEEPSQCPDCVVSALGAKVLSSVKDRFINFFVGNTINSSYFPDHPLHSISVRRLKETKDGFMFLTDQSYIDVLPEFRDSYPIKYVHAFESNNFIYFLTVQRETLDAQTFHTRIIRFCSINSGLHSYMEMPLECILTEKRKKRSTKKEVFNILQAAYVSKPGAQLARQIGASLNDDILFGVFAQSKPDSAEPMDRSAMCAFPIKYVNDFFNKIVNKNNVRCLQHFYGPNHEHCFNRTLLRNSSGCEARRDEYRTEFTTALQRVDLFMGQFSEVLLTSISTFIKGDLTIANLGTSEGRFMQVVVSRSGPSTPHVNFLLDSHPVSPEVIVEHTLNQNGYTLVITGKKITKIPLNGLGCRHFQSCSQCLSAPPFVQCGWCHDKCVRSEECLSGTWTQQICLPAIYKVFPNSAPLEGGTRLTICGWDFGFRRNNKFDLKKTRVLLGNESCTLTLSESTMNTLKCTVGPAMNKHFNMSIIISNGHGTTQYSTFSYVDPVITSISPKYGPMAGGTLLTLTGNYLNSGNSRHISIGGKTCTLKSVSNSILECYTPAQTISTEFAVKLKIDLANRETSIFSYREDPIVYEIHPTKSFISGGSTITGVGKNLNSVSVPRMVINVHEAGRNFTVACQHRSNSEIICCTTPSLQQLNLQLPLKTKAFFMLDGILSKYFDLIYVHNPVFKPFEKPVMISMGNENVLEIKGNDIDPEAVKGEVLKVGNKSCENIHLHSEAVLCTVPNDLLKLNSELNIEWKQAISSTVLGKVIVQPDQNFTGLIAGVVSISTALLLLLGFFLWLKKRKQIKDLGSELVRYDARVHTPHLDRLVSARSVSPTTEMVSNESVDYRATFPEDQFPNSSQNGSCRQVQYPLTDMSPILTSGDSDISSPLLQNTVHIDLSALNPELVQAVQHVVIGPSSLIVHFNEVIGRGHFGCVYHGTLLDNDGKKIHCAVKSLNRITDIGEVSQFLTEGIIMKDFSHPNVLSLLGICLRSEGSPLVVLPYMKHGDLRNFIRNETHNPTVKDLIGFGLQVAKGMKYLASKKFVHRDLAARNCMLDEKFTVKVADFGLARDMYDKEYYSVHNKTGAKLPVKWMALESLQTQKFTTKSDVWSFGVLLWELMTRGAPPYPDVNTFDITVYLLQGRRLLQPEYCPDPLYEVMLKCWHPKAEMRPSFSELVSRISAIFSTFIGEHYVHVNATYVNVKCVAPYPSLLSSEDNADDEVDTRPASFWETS
Sequence of Vascular endothelial growth factor receptor 2 (P35968 whole entry, the tested form may be a part): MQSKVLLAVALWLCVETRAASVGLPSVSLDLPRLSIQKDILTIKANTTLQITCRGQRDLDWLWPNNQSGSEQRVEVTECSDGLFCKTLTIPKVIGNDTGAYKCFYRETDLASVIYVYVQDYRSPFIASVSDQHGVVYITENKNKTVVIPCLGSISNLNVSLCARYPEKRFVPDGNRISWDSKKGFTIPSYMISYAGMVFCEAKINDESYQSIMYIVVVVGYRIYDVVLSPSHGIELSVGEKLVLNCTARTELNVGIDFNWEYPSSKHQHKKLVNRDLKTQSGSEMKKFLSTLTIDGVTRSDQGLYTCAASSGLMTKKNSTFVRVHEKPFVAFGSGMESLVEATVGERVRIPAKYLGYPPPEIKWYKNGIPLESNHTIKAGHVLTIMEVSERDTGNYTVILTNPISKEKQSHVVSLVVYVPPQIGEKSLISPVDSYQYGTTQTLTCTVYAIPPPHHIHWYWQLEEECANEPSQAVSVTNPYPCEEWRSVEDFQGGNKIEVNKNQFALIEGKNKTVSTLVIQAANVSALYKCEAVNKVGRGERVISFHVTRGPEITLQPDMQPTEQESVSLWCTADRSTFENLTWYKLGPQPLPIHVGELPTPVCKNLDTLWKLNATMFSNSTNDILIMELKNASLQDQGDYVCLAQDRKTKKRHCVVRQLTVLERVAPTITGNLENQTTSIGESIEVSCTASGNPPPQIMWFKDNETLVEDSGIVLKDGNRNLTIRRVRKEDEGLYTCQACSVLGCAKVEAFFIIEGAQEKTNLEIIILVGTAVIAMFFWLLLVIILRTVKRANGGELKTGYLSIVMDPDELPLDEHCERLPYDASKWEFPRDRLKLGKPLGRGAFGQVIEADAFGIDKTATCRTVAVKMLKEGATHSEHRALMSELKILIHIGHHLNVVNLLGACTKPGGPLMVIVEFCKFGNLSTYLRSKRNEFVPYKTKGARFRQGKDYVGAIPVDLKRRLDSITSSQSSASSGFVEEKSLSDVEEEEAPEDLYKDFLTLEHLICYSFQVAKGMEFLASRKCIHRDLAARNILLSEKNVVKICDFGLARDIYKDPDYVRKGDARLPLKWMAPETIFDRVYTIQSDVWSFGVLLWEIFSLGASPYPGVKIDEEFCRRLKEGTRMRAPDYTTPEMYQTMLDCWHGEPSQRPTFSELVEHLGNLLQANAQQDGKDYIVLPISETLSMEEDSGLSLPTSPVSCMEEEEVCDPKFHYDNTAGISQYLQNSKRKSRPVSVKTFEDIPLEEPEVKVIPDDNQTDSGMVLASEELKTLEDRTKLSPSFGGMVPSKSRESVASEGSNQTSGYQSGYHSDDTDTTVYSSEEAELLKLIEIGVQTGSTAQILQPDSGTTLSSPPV
Sequence of Platelet-derived growth factor receptor beta (P09619 whole entry): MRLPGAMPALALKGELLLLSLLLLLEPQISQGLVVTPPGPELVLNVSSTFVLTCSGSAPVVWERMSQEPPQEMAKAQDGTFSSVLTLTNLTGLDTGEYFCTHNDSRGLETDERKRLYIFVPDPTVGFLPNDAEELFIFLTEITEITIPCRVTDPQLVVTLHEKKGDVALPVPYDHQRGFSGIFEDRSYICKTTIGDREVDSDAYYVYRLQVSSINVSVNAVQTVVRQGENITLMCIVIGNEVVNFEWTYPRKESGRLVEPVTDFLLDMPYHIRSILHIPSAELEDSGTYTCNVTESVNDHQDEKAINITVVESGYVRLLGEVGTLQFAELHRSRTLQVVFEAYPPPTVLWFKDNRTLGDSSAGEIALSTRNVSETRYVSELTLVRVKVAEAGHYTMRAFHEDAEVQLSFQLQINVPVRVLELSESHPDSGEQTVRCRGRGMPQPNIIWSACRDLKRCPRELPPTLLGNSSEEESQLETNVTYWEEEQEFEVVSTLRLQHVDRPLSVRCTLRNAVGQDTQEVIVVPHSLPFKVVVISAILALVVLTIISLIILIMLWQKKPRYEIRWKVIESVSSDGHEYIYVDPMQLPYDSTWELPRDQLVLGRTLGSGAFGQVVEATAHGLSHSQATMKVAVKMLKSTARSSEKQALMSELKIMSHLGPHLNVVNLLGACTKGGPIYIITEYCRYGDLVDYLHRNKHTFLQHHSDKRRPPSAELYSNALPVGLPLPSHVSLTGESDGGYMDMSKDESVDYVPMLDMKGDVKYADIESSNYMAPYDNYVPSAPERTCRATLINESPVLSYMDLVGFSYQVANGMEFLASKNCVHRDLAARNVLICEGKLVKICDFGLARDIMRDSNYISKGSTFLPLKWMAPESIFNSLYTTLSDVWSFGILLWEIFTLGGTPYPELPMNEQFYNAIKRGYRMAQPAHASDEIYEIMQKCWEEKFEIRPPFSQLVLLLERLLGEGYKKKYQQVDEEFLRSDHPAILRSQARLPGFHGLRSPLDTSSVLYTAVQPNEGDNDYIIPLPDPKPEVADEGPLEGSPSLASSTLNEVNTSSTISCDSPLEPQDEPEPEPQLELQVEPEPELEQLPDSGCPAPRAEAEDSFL
Sequence of Proto-oncogene tyrosine-protein kinase receptor Ret (P07949 whole entry): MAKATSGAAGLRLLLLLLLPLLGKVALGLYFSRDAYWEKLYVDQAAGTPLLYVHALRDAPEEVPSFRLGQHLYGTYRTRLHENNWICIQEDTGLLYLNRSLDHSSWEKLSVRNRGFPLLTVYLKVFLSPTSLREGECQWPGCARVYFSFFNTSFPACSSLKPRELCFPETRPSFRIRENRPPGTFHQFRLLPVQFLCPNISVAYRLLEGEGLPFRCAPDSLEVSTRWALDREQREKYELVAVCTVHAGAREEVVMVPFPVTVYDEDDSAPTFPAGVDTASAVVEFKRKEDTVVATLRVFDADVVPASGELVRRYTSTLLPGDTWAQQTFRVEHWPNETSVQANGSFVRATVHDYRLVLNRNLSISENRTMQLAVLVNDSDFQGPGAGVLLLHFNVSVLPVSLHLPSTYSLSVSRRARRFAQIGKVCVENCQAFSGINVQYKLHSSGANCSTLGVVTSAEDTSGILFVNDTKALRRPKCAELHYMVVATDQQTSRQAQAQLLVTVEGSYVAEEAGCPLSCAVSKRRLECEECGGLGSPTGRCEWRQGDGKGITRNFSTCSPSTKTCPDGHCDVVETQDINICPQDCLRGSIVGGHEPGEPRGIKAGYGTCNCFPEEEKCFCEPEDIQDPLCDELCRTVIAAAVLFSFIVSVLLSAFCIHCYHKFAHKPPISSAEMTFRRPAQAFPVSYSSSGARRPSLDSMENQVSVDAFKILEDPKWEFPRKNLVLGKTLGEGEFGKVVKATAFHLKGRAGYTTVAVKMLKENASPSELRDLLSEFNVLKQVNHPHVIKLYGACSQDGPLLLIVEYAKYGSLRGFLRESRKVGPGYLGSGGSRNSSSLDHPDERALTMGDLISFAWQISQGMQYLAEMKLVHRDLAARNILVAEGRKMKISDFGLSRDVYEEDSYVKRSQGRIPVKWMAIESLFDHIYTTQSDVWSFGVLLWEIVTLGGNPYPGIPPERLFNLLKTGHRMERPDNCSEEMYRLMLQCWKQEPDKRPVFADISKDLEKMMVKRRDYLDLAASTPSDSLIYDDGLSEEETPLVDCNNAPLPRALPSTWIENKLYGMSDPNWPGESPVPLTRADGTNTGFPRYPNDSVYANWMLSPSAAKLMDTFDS

| pIC50 [1] | pIC50 [3] | SMILES | also measured |
| --- | --- | --- | --- |
| 8.03 | 6.79 | CCN(CC)CCCOc1cc2c(Oc3ccc(Nc4nccc5[nH]cc(-c6ccc(F)cc6)c(=O)c45)cc3F)ncnc2cc1OC | pIC50 [2]: 6.40 |
| – | 6.57 | COc1cc2ncnc(Oc3ccc(Nc4nccc5[nH]cc(-c6ccc(F)cc6)c(=O)c45)cc3F)c2cc1OC | pIC50 [2]: 7.23; half-life [4]: 4.83 h; Ratio IC50 (Homo sapiens): 27.6; pIC50 [5]: 7.96; pIC50 [6]: 7.35; pIC50 [7]: 7.99; pIC50 [8]: 5.87; pIC50 [9]: 7.19; pIC50 [10]: 7.05 |
| 8.46 | 7.91 | COc1cc2ncnc(Oc3ccc(Nc4nccc5[nH]cc(-c6ccc(F)cc6)c(=O)c45)cc3F)c2cc1OCCO.Cc1ccc(S(=O)(=O)O)cc1 | half-life [4]: 4.68 h |
| 6.71 | < 5.52 | COc1cc2ncnc(Oc3ccc(Nc4nccc5c4c(=O)c(-c4ccc(F)cc4)cn5CC(=O)c4ccccc4)cc3F)c2cc1OC | – |
| 8.10 | 7.28 | COc1cc2ncnc(Oc3ccc(Nc4nccc5[nH]cc(-c6ccc(F)cc6)c(=O)c45)cc3F)c2cc1OCC(C)(C)O | half-life [4]: 4.17 h |
| 7.44 | 7.01 | COCCOc1cc2c(Oc3ccc(Nc4nccc5[nH]cc(-c6ccc(F)cc6)c(=O)c45)cc3F)ncnc2cc1OC | – |
| 7.61 | – | COc1cc2c(Oc3ccc(Nc4nccc5[nH]cc(-c6ccc(F)cc6)c(=O)c45)cc3F)ncnc2cc1OCCN1CCOCC1 | – |
| 7.19 | 7.03 | COc1cc2c(Oc3ccc(Nc4nccc5[nH]cc(-c6ccc(F)cc6)c(=O)c45)cc3F)ncnc2cc1OCC(C)(C)O | – |
| 7.38 | 6.85 | COCCOc1cc2ncnc(Oc3ccc(Nc4nccc5[nH]cc(-c6ccc(F)cc6)c(=O)c45)cc3F)c2cc1OC | – |
| 7.71 | 7.10 | COCCOc1cc2ncnc(Oc3ccc(Nc4nccc5[nH]cc(-c6ccc(F)cc6)c(=O)c45)cc3F)c2cc1OCCOC | – |
| 7.41 | 7.17 | COc1cc2c(Oc3ccc(Nc4nccc5[nH]cc(-c6ccc(F)cc6)c(=O)c45)cc3F)ncnc2cc1OCCCO | – |
| 7.54 | < 5.52 | CCn1cc(-c2ccc(F)cc2)c(=O)c2c(Nc3ccc(Oc4ncnc5cc(OC)c(OC)cc45)c(F)c3)nccc21 | Ratio IC50 (Homo sapiens): > 275 |
